≈ marks a conversion by molar mass, not a printed value. Calls of active or inactive are those of the source. No cut-off for these calls is given here.
Experiments:
Bacillus subtilis [1] = assay: Antibacterial activity against Bacillus subtilis at 50 ug/ml after 24 hrs by agar well diffusion method; type: functional; conditions: for zone of inhibition at 50 µg/mL: read-out: DIZ
Outline: (§1)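 Agar well diffusion. Nutrient plates swabbed with 24 h broth culture of the bacterium; 6 mm wells bored and loaded with DMSO solutions of compound (wells at 50 and 100 per well). Chloramphenicol positive control, DMSO negative control. Plates held 37 °C, 24 h; inhibition zone diameter (mm) measured, mean of duplicates.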

Bacillus subtilis [2] = assay: Antibacterial activity against Bacillus subtilis at 100 ug/ml after 24 hrs by agar well diffusion method; type: functional; conditions: for zone of inhibition at 100 µg/mL: read-out: DIZ; outline: as §1
A549 [3] = assay: Cytotoxicity against human A549 cells assessed as decrease in viability at 100 to 200 uM after 72 hrs by MTT assay; type: functional, cell-based
Outline: (§2)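 A549 lung carcinoma cells, 5 × 10⁴ per well, in DMEM with 10% FBS and antibiotics at 37 °C, 5% CO₂. After 3–4 h attachment, compound added at various concentrations for 72 h. MTT then added for 3 h, formazan dissolved in DMSO, absorbance read at 550 nm. Triplicate wells, three independent experiments; IC50 derived by curve fitting.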

Aspergillus niger [4] = assay: Antifungal activity against Aspergillus niger at 50 ug/ml after 48 hrs by agar well diffusion method; type: functional; conditions: for zone of inhibition at 50 µg/mL: read-out: DIZ
Outline: (§3)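 Fungal agar well diffusion. Plates swabbed with fungal culture, 6 mm wells filled with DMSO solutions of compound (50 and 100 per well). Ketoconazole positive and DMSO negative controls. Plates incubated 28 °C for 48 h; zone of inhibition diameter (mm) read, average of duplicates.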

Pseudomonas aeruginosa [5] = assay: Antibacterial activity against Pseudomonas aeruginosa at 50 ug/ml after 24 hrs by agar well diffusion method; type: functional; conditions: for zone of inhibition at 50 µg/mL: read-out: DIZ; outline: as §1
Aspergillus niger [6] = assay: Antifungal activity against Aspergillus niger at 100 ug/ml after 48 hrs by agar well diffusion method; type: functional; conditions: for zone of inhibition at 100 µg/mL: read-out: DIZ; outline: as §3
Klebsiella pneumoniae [7] = assay: Antibacterial activity against Klebsiella pneumoniae at 50 ug/ml after 24 hrs by agar well diffusion method; type: functional; conditions: for zone of inhibition at 50 µg/mL: read-out: DIZ; outline: as §1
Penicillium chrysogenum [8] = assay: Antifungal activity against Penicillium chrysogenum at 50 ug/ml after 48 hrs by agar well diffusion method; type: functional; conditions: for zone of inhibition at 50 µg/mL: read-out: DIZ; outline: as §3
A549 [9] = assay: Cytotoxicity against human A549 cells after 72 hrs by MTT assay; type: functional, cell-based; outline: as §2
Staphylococcus aureus [10] = assay: Antibacterial activity against Staphylococcus aureus at 50 ug/ml after 24 hrs by agar well diffusion method; type: functional; conditions: for zone of inhibition at 50 µg/mL: read-out: DIZ; outline: as §1
Klebsiella pneumoniae [11] = assay: Antibacterial activity against Klebsiella pneumoniae at 100 ug/ml after 24 hrs by agar well diffusion method; type: functional; conditions: for zone of inhibition at 100 µg/mL: read-out: DIZ; outline: as §1
A549 [12] = assay: Cytotoxicity against human A549 cells assessed as viability at 12.5 uM after 72 hrs by MTT assay; type: functional; conditions: A549, 72 h, read-out: Activity; outline: as §2
Pseudomonas aeruginosa [13] = assay: Antibacterial activity against Pseudomonas aeruginosa at 100 ug/ml after 24 hrs by agar well diffusion method; type: functional; conditions: for zone of inhibition at 100 µg/mL: read-out: DIZ; outline: as §1
Staphylococcus aureus [14] = assay: Antibacterial activity against Staphylococcus aureus at 100 ug/ml after 24 hrs by agar well diffusion method; type: functional; conditions: for zone of inhibition at 100 µg/mL: read-out: DIZ; outline: as §1
Penicillium chrysogenum [15] = assay: Antifungal activity against Penicillium chrysogenum at 100 ug/ml after 48 hrs by agar well diffusion method; type: functional; conditions: for zone of inhibition at 100 µg/mL: read-out: DIZ; outline: as §3
Pseudomonas aeruginosa [16] = assay: Bactericidal activity against Pseudomonas aeruginosa after 24 hrs by broth dilution method; type: functional
Aspergillus niger [17] = assay: Antifungal activity against Aspergillus niger after 48 hrs by broth dilution method; type: functional
Outline: (§4)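 Fungal MIC by broth dilution. Compounds dissolved in DMSO, added at rising concentrations to fungal culture tubes, incubated 28 °C for 48 h. Tubes read for visible turbidity alongside a solvent control; lowest concentration with no visible growth taken as MIC.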

Bacillus subtilis [18] = assay: Bactericidal activity against Bacillus subtilis after 24 hrs by broth dilution method; type: functional
Penicillium chrysogenum [19] = assay: Antifungal activity against Penicillium chrysogenum after 48 hrs by broth dilution method; type: functional; outline: as §4
A549 [20] = assay: Cytotoxicity against human A549 cells up to 0.2 mM after 72 hrs by MTT assay
Staphylococcus aureus [21] = assay: Antibacterial activity against Staphylococcus aureus after 24 hrs by broth dilution method; type: functional
Outline: (§5)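 Broth dilution MIC. Test samples in DMSO added at increasing concentrations to tubes of nutrient broth cultures, incubated 37 °C for 24 h. Visible turbidity scored against NB control; solvent and no-sample controls included. MIC = lowest concentration preventing visible growth.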

Pseudomonas aeruginosa [22] = assay: Antibacterial activity against Pseudomonas aeruginosa after 24 hrs by broth dilution method; type: functional; outline: as §5
Klebsiella pneumoniae [23] = assay: Bactericidal activity against Klebsiella pneumoniae after 24 hrs by broth dilution method; type: functional
Aspergillus niger [24] = assay: Fungicidal activity against Aspergillus niger after 48 hrs by broth dilution method; type: functional
Bacillus subtilis [25] = assay: Antibacterial activity against Bacillus subtilis after 24 hrs by broth dilution method; type: functional; outline: as §5
Klebsiella pneumoniae [26] = assay: Antibacterial activity against Klebsiella pneumoniae after 24 hrs by broth dilution method; type: functional; outline: as §5
Penicillium chrysogenum [27] = assay: Fungicidal activity against Penicillium chrysogenum after 48 hrs by broth dilution method; type: functional
Staphylococcus aureus [28] = assay: Bactericidal activity against Staphylococcus aureus after 24 hrs by broth dilution method; type: functional
Penicillium chrysogenum [29] = assay: Ratio of MFC to MIC for Penicillium chrysogenum after 48 hrs; type: functional
Bacillus subtilis [30] = assay: Ratio of MBC to MIC for Bacillus subtilis after 24 hrs; type: functional

SMILES	zone of inhibition at 50 µg/mL (Bacillus subtilis [1]) [mm]	zone of inhibition at 100 µg/mL (Bacillus subtilis [2]) [mm]	zone of inhibition at 50 µg/mL (Aspergillus niger [4]) [mm]	zone of inhibition at 50 µg/mL (Pseudomonas aeruginosa [5]) [mm]	zone of inhibition at 100 µg/mL (Aspergillus niger [6]) [mm]	zone of inhibition at 50 µg/mL (Klebsiella pneumoniae [7]) [mm]	zone of inhibition at 50 µg/mL (Penicillium chrysogenum [8]) [mm]	zone of inhibition at 50 µg/mL (Staphylococcus aureus [10]) [mm]	zone of inhibition at 100 µg/mL (Klebsiella pneumoniae [11]) [mm]	zone of inhibition at 100 µg/mL (Pseudomonas aeruginosa [13]) [mm]	zone of inhibition at 100 µg/mL (Staphylococcus aureus [14]) [mm]	zone of inhibition at 100 µg/mL (Penicillium chrysogenum [15]) [mm]	MBC (Pseudomonas aeruginosa [16]) [µg/mL]	MIC (Aspergillus niger [17]) [µg/mL]	MIC (Penicillium chrysogenum [19]) [µg/mL]	Activity (A549 [20])	MIC (Staphylococcus aureus [21]) [µg/mL]	MIC (Pseudomonas aeruginosa [22]) [µg/mL]	MIC (Bacillus subtilis [25]) [µg/mL]	MIC (Klebsiella pneumoniae [26]) [µg/mL]	other results
O=S(=O)(/C=C/S(=O)(=O)c1ccc(Cl)cc1)Cc1nnc(CS(=O)(=O)Nc2ccc(Cl)cc2)o1	15	17	19	16	22	15	21	14	17	19	17	25	–	–	–	–	–	–	–	–	Activity (A549 [3]): Active; Activity (A549 [9]): Dose-dependent effect; IC50 (A549 [9]; A549, 72 h): 31.7 µM; viability at 12.5 µM (A549 [12]): > 75%
Nn1c(CS(=O)(=O)Nc2ccc(Cl)cc2)nnc1CS(=O)(=O)c1c[nH]cc1S(=O)(=O)c1ccc(Cl)cc1	29	33	32	25	34	34	33	30	36	28	33	36	> 200	25 (≈ 41.3 µM)	50 (≈ 82.6 µM)	inactive	50 (≈ 82.6 µM)	50 (≈ 82.6 µM)	25 (≈ 41.3 µM)	100 (≈ 165 µM)	MBC (Bacillus subtilis [18]): 100 µg/mL (≈ 165 µM); MBC (Klebsiella pneumoniae [23]): > 200 µg/mL; MFC (Aspergillus niger [24]): 100 µg/mL (≈ 165 µM); MFC (Penicillium chrysogenum [27]): > 200 µg/mL; MBC (Staphylococcus aureus [28]): 200 µg/mL (≈ 330 µM)
O=C(N[C@H](CO)[C@H](O)c1ccc([N+](=O)[O-])cc1)C(Cl)Cl [CHLORAMPHENICOL]	34	38	–	27	–	40	–	33	42	30	35	–	–	–	–	–	6.25 (≈ 19.3 µM)	6.25 (≈ 19.3 µM)	6.25 (≈ 19.3 µM)	12.5 (≈ 38.7 µM)	–
CC(=O)N1CCN(c2ccc(OCC3COC(Cn4ccnc4)(c4ccc(Cl)cc4Cl)O3)cc2)CC1 (configuration not stated) [KETOCONAZOLE]	–	–	33	–	36	–	36	–	–	–	–	38	–	6.25 (≈ 11.8 µM)	12.5 (≈ 23.5 µM)	–	–	–	–	–	–
Nn1c(CS(=O)(=O)Nc2ccc(Cl)cc2)nnc1CS(=O)(=O)c1c[nH]nc1S(=O)(=O)c1ccc(Cl)cc1	33	35	30	30	34	37	33	31	39	32	34	37	100 (≈ 165 µM)	12.5 (≈ 20.6 µM)	25 (≈ 41.2 µM)	inactive	50 (≈ 82.4 µM)	25 (≈ 41.2 µM)	12.5 (≈ 20.6 µM)	50 (≈ 82.4 µM)	MBC (Bacillus subtilis [18]): 50 µg/mL (≈ 82.4 µM); MBC (Klebsiella pneumoniae [23]): 200 µg/mL (≈ 330 µM); MFC (Aspergillus niger [24]): 50 µg/mL (≈ 82.4 µM); MFC (Penicillium chrysogenum [27]): 100 µg/mL (≈ 165 µM); MBC (Staphylococcus aureus [28]): 200 µg/mL (≈ 330 µM)
Nn1c(CS(=O)(=O)/C=C/S(=O)(=O)c2ccc(Cl)cc2)nnc1CS(=O)(=O)Nc1ccc(Cl)cc1	36	38	32	31	34	39	35	32	40	33	35	38	50 (≈ 88.3 µM)	12.5 (≈ 22.1 µM)	25 (≈ 44.1 µM)	inactive	12.5 (≈ 22.1 µM)	12.5 (≈ 22.1 µM)	12.5 (≈ 22.1 µM)	25 (≈ 44.1 µM)	Ratio (Penicillium chrysogenum [29]): 2; MBC (Bacillus subtilis [18]): 25 µg/mL (≈ 44.1 µM); MBC (Klebsiella pneumoniae [23]): 100 µg/mL (≈ 177 µM); Ratio (Bacillus subtilis [30]): 2; MFC (Aspergillus niger [24]): 100 µg/mL (≈ 177 µM); MFC (Penicillium chrysogenum [27]): 50 µg/mL (≈ 88.3 µM); MBC (Staphylococcus aureus [28]): 50 µg/mL (≈ 88.3 µM)
O=S(=O)(Cc1nnc(CS(=O)(=O)C2CNN=C2S(=O)(=O)c2ccccc2)s1)Nc1ccccc1 (configuration not stated)	14	16	–	–	–	–	–	12	–	–	14	–	–	–	–	inactive	–	–	–	–	diameter of the inhibition zone (DIZ) (Aspergillus niger [4]): inactive; diameter of the inhibition zone (DIZ) (Pseudomonas aeruginosa [5]): inactive; diameter of the inhibition zone (DIZ) (Aspergillus niger [6]): inactive; diameter of the inhibition zone (DIZ) (Klebsiella pneumoniae [7]): inactive; diameter of the inhibition zone (DIZ) (Penicillium chrysogenum [8]): inactive; diameter of the inhibition zone (DIZ) (Klebsiella pneumoniae [11]): inactive; diameter of the inhibition zone (DIZ) (Pseudomonas aeruginosa [13]): inactive; diameter of the inhibition zone (DIZ) (Penicillium chrysogenum [15]): inactive
Cc1ccc(NS(=O)(=O)Cc2nnc(CS(=O)(=O)/C=C/S(=O)(=O)c3ccc(C)cc3)o2)cc1	–	–	–	–	–	–	–	–	–	–	–	–	–	–	–	inactive	–	–	–	–	diameter of the inhibition zone (DIZ) (Bacillus subtilis [1]): inactive; diameter of the inhibition zone (DIZ) (Bacillus subtilis [2]): inactive; diameter of the inhibition zone (DIZ) (Aspergillus niger [4]): inactive; diameter of the inhibition zone (DIZ) (Pseudomonas aeruginosa [5]): inactive; diameter of the inhibition zone (DIZ) (Aspergillus niger [6]): inactive; diameter of the inhibition zone (DIZ) (Klebsiella pneumoniae [7]): inactive; diameter of the inhibition zone (DIZ) (Penicillium chrysogenum [8]): inactive; diameter of the inhibition zone (DIZ) (Staphylococcus aureus [10]): inactive; diameter of the inhibition zone (DIZ) (Klebsiella pneumoniae [11]): inactive; diameter of the inhibition zone (DIZ) (Pseudomonas aeruginosa [13]): inactive; diameter of the inhibition zone (DIZ) (Staphylococcus aureus [14]): inactive; diameter of the inhibition zone (DIZ) (Penicillium chrysogenum [15]): inactive

Source: ChEMBL document CHEMBL2040768, “Synthesis, antimicrobial and cytotoxic activities of sulfone linked bis heterocycles” (Eur J Med Chem, 2012)
